The list is not random: actives were taken first. Their share in the collection is about 2.3%.
TRPC6 activator: activates the mouse TRPC6 cation channel; Q61143; HEK293-TRPC6 membrane potential dye fluorescence; active compounds read high; B-score at 10 µM; 0.13% of 310,000 active;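 active means B-score of the integrated fluorescence ratio above library mean plus 3 SD, and starting fluorescence ratio within library mean plus 5 SD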;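 further: higher score means more depolarization so channel activation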
Target sequence (Q61143 whole entry, looked up): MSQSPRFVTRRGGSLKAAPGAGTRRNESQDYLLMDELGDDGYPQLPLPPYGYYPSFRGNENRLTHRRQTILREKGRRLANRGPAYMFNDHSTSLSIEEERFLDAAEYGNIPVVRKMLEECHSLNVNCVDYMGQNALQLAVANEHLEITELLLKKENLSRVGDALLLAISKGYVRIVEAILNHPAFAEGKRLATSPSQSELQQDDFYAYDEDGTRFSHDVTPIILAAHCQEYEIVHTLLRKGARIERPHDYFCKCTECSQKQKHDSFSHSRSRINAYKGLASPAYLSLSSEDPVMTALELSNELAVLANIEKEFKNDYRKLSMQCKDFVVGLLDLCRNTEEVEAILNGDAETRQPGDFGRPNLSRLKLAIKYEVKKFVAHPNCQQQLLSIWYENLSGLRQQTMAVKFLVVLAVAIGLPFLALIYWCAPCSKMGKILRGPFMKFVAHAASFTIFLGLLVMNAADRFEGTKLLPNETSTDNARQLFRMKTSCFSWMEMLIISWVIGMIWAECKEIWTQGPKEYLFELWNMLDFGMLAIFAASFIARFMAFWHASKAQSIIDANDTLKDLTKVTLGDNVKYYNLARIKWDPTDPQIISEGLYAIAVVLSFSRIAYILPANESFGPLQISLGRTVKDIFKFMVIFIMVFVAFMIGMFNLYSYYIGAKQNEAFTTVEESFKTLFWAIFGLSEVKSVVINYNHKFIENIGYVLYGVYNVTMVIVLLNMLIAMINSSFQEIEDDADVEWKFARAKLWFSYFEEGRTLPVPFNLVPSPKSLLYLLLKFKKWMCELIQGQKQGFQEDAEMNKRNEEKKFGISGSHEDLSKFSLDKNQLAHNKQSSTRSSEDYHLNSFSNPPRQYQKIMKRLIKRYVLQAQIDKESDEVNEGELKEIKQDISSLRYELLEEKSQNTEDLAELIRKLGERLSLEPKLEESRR
TRPC6 inh: blocks the mouse TRPC6 cation channel; Q61143; HEK293-TRPC6, membrane potential dye, ACh-evoked depolarization; active compounds read low; B-score at 10 µM; 1.1% of 310,000 active; AID 2553;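 active means B-score under library mean minus 3 SD, initial fluorescence not abnormally high, positive integrated signal ratio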;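 further: B-score derived from integrated fluorescence ratio over the kinetic read; more negative B-score means stronger inhibition of depolarization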
TRPC4 PAM: allosterically enhances the mouse TRPC4 cation channel. HEK293 TRPC4beta/mu-opioid, DAMGO EC20, Fluo-4 Ca2+ flux; active compounds read high. B-score at 10 µM. 0.42% of 310,000 active;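 active means B-score of calcium response area above 5 SD of library B-scores, with initial fluorescence ratio within 5 SD of library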;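 further: B-score of integrated fluorescence ratio over time as area under calcium response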
TRPC4 act: opens the mouse TRPC4 cation channel; Q9QUQ5; HEK293 TRPC4beta/mu-opioid, Fluo4 calcium fluorescence; active compounds read high; B-score at 10 µM; 0.49% of 310,000 active; AID 2237;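 active means B-score above 5 SD of library B-scores, and initial fluorescence ratio not above library mean plus 5 SD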;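 further: positive B-score marks a calcium rise read as TRPC4 activation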
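system = HEK293 cells stably co-expressing mouse TRPC4beta and mu-opioid receptor | schedule = Fluo4 dye loading 45 min at room temperature, 110 s recording | measure = B-scored integrated calcium fluorescence ratio | signal = Fluo4 calcium-sensitive dye fluorescence, kinetic, 1 Hz baseline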
TRPC4 inh: inhibitors of mouse TRPC4 channel; Q9QUQ5; HEK293 TRPC4beta/mu-opioid, DAMGO-evoked Fluo4 calcium flux; active compounds read low; B-score at 10 µM; 0.39% of 300,000 active; AID 2247;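 active means B-score over 3 SD under the library average, no early fluorescence shift, positive overall ratio signal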
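Assay system: Stable TRPC4beta/mu-opioid receptor HEK293 cells | Reagent: DAMGO in two steps, submaximal then maximal | Compound dosing: Single concentration per test compound | Signal: Fluo4 Ca2+ flux fluorescence | Evaluation: Per-well B score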
TRPC4 spec 2: mouse TRPC4 off-target activity of TRPC6 inhibitors, second screen | HEK293 TRPC4/MOR, membrane potential dye fluorescence; channel activated by saturating DAMGO dose | 42% of 920 active | AID 2776 | shares compounds with TRPC6 inh | inhibition, % at 10 µM;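 active means compounds whose fluorescence signal differed from control wells by over 3 SD, either direction, in both duplicate plates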
TRPC4 spec: mouse TRPC4 off-target activity of TRPC6 inhibitors; shares compounds with TRPC6 inh; HEK293 TRPC4/mu-opioid, membrane potential fluorescence; activity change, negative = inhibition, % at 10 µM; 61% of 920 active; AID 2777;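 active means rise or fall in signal beyond 3 SD of buffer-only wells in both replicate plates, either sign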;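 further: integrated kinetic ratio of fluorescence range over baseline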
HEK293 MPD ctr 2-1: second check of TRPC6 inhibitor effects in parental HEK293 cells; shares compounds with TRPC6 inh; parental HEK293 membrane potential dye fluorescence; maximal acetylcholine challenge after compound addition; signal change vs control, % at 10 µM; 31% of 920 active;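 active means membrane potential signal moving either way by over 3 SD of the maximum-effect control, in both duplicate plates, meaning non-specific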
HEK293 MPD ctr-1: counter-screen for TRPC6 inhibitors: effect in parental HEK293 cells; parental HEK293 membrane potential dye fluorescence; shares compounds with TRPC6 inh; membrane potential signal change, % at 10 µM; AID 2780; 60% of 920 active;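 active means membrane potential signal shifting up or down by more than 3 SD of buffer-only wells, on both duplicate plates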
HEK293 MPD ctr-2: parental HEK293 nonspecific activity of TRPC6 modulators. AID 488924. 51% of 2,400 active. membrane potential dye fluorescence. shares compounds with TRPC6 inh. membrane potential signal change, % at 10 µM;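 active means membrane potential signal moves up or down beyond 5 SD from buffer-only wells, on both duplicate plates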
HEK293 MPD ctr 2-2: second check of TRPC6 modulator effects in parental HEK293 cells; membrane potential dye fluorescence; after compound, maximal acetylcholine stimulation; inhibition, % at 10 µM; 14% of 2,400 active; AID 488926; shares compounds with TRPC6 inh;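 active means membrane potential signal drops by more than 5 SD from the mean control signal, in both duplicate plates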;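 further: plate controls were acetylcholine ECmax control wells for no effect and buffer only wells for full effect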
TRPC4 ctr mod: selectivity of TRPC6 modulators against mouse TRPC4. shares compounds with TRPC6 inh. HEK293 TRPC4/mu-opioid, membrane potential fluorescence. percent change from control (negative = decrease, positive = increase), % at 10 µM. 69% of 2,400 active;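 active means membrane potential signal moved up or down beyond 5 SD of buffer control wells, in both duplicate plates, actives on both sides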;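 further: plate controls were assay buffer wells for no effect and DAMGO maximal-effect wells for full effect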
TRPC4 ctr inh 2: second check of whether TRPC6 modulators also affect mouse TRPC4; shares compounds with TRPC6 inh; HEK293 TRPC4/mu-opioid, membrane potential dye fluorescence; stimulated with maximal-effect DAMGO; inhibition, % at 10 µM; 55% of 2,400 active;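 active means drop in membrane potential signal beyond 5 SD of the control wells in both duplicate plates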;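 further: TRPC4 counter screen for TRPC6 hits run under conditions tuned for TRPC6 not TRPC4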
TRPC6 block conf: mouse TRPC6 inhibitor confirmation; shares compounds with TRPC6 inh; HEK293-TRPC6, membrane potential dye, ACh-evoked depolarization; inhibition, % at 10 µM; 43% of 3,300 active;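 active means fluorescence ratio falls more than 5 SD below the full-stimulation control mean, in both duplicate runs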;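 further: integrated fluorescence ratio of peak minus minimum over baseline after agonist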
TRPC6 act conf: confirmation of mouse TRPC6 activators; shares compounds with TRPC6 inh; HEK293-TRPC6 membrane potential dye fluorescence, FDSS; activation, % at 10 µM; 11% of 2,800 active; AID 488961;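 active means ratio signal rise beyond 5 SD above unstimulated control wells' mean, seen in both duplicate runs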;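 further: plate controls were buffer EC0 wells for no effect and acetylcholine ECmax response for full effect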
Numbers without * were called inactive.

How did CCN(CC)CCCN(C(=O)c1ccccc1F)c1nc(-c2ccc(OC)cc2)cs1 do in these assays?
TRPC6 activator: inactive; TRPC6 inh: -7.12*; TRPC4 PAM: inactive; TRPC4 act: inactive; TRPC4 inh: inactive; TRPC4 spec 2: 47.0%*; TRPC4 spec: inactive; HEK293 MPD ctr 2-1: inactive; HEK293 MPD ctr-1: -0.1%*; TRPC6 block conf: 51.2%*; TRPC6 act conf: inactive

How did Cc1ccc(Nc2c(-c3ccccn3)nc3cc(C)ccn23)cc1 do in these assays?
TRPC6 activator: inactive; TRPC6 inh: -5.46*; TRPC4 PAM: inactive; TRPC4 act: inactive; TRPC4 inh: inactive; HEK293 MPD ctr-2: -134.0%*; HEK293 MPD ctr 2-2: inactive; TRPC4 ctr mod: -27.0%*; TRPC4 ctr inh 2: 71.5%*; TRPC6 block conf: inactive; TRPC6 act conf: inactive

How did CCOC(=O)c1cnc2ccc(C)cc2c1NCCO do in these assays?
TRPC6 activator: inactive; TRPC6 inh: -8.18*; TRPC4 PAM: inactive; TRPC4 act: inactive; TRPC4 inh: inactive; TRPC4 spec 2: inactive; TRPC4 spec: -11.6%*; HEK293 MPD ctr 2-1: 6.5%*; HEK293 MPD ctr-1: -279.0%*; TRPC6 block conf: inactive; TRPC6 act conf: inactive

What do the screens show for `C#CCOc1ccccc1CNC1CCN(Cc2ccccc2)CC1`?
TRPC6 activator: inactive; TRPC6 inh: inactive; TRPC4 PAM: inactive; TRPC4 act: inactive; TRPC4 inh: inactive

How did Cc1c(O)c(CN2CCCC2)cc2c3c(c(=O)oc12)CCC3 do in these assays?
TRPC6 activator: inactive; TRPC6 inh: -5.03*; TRPC4 PAM: inactive; TRPC4 act: inactive; TRPC4 inh: inactive; HEK293 MPD ctr-2: -254.5%*; HEK293 MPD ctr 2-2: inactive; TRPC4 ctr mod: -46.0%*; TRPC4 ctr inh 2: inactive; TRPC6 block conf: inactive; TRPC6 act conf: inactive

What do the screens show for `Cc1nn(C)c(C(=O)N/N=C/c2ccc(C(F)(F)F)cc2)c1[N+](=O)[O-]`?
TRPC6 activator: inactive; TRPC6 inh: -5.78*; TRPC4 PAM: inactive; TRPC4 act: inactive; TRPC4 inh: inactive; HEK293 MPD ctr-2: inactive; HEK293 MPD ctr 2-2: inactive; TRPC4 ctr mod: -13.5%*; TRPC4 ctr inh 2: inactive; TRPC6 block conf: inactive; TRPC6 act conf: inactive

How did O=S(=O)(c1ccc(Cl)cc1)N1CCN(CCc2ccncc2)CC1 do in these assays?
TRPC6 activator: inactive; TRPC6 inh: inactive; TRPC4 PAM: inactive; TRPC4 act: inactive; TRPC4 inh: inactive

Results for CC(C)c1ccc(S(=O)(=O)N2CCN(C(=O)c3ccco3)CC2)cc1 ?
TRPC6 activator: 11.7*; TRPC6 inh: -11.3*; TRPC4 PAM: inactive; TRPC4 act: inactive; TRPC4 inh: inactive; HEK293 MPD ctr-2: inactive; HEK293 MPD ctr 2-2: inactive; TRPC4 ctr mod: 11.5%*; TRPC4 ctr inh 2: inactive; TRPC6 block conf: 105.5%*; TRPC6 act conf: 122.5%*

How did Cc1cc(C)c(C(=O)COC(=O)C2CC3CCCC(C2)C3=O)c(C)c1 (stereo not given) do in these assays?
TRPC6 activator: inactive; TRPC6 inh: inactive; TRPC4 PAM: inactive; TRPC4 act: inactive; TRPC4 inh: inactive

What do the screens show for `N#Cc1c(-n2cccc2/C=N/O)sc2c1CCCC2`?
TRPC6 activator: inactive; TRPC6 inh: -6.61*; TRPC4 PAM: inactive; TRPC4 act: inactive; TRPC4 inh: inactive; TRPC4 spec 2: inactive; TRPC4 spec: 20.3%*; HEK293 MPD ctr 2-1: -30.0%*; HEK293 MPD ctr-1: 17.6%*; TRPC6 block conf: 60.0%*

Results for CCN1CCN(c2nc3c(c(=O)[nH]c(=O)n3C)n2CCCSc2ncccn2)CC1 ?
TRPC6 activator: inactive; TRPC6 inh: -5.41*; TRPC4 PAM: inactive; TRPC4 act: inactive; TRPC4 inh: inactive; HEK293 MPD ctr-2: -188.5%*; HEK293 MPD ctr 2-2: inactive; TRPC4 ctr mod: -22.0%*; TRPC4 ctr inh 2: 46.5%*; TRPC6 block conf: inactive; TRPC6 act conf: inactive

What do the screens show for `Cn1nc(C(=O)NC(C)(C)C)c2ccccc21`?
TRPC6 activator: inactive; TRPC6 inh: inactive; TRPC4 PAM: inactive; TRPC4 act: inactive; TRPC4 inh: inactive

Results for Brc1ccc(-c2nc3ncccn3c2NC2CCCCC2)o1 ?
TRPC6 activator: inactive; TRPC6 inh: -5.03*; TRPC4 PAM: inactive; TRPC4 act: inactive; TRPC4 inh: inactive; HEK293 MPD ctr-2: 116.5%*; HEK293 MPD ctr 2-2: inactive; TRPC4 ctr mod: 22.0%*; TRPC4 ctr inh 2: 36.0%*; TRPC6 block conf: inactive; TRPC6 act conf: inactive

How did COc1ccc(-n2c(-c3ccccc3)c[n+]3c2CCC3)cc1 do in these assays?
TRPC6 activator: inactive; TRPC6 inh: -5.42*; TRPC4 PAM: inactive; TRPC4 act: inactive; TRPC4 inh: inactive; HEK293 MPD ctr-2: -104.0%*; HEK293 MPD ctr 2-2: inactive; TRPC4 ctr mod: -17.5%*; TRPC4 ctr inh 2: inactive; TRPC6 block conf: 39.5%*; TRPC6 act conf: inactive

Screens (PubChem)
